What was measured:
Oryctolagus cuniculus = species: Oryctolagus cuniculus; experiment: Tested for [Ca2+] antagonism in rabbit renal artery; assay type: functional
Method in brief: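 Isolated renal artery under 1 g tension; isometric contractions to 60 mM KCl repeated at 30 min intervals without and with increasing concentrations of test compound or nifedipine as reference. IC50 from the concentration–response.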

Cavia porcellus [1] = species: Cavia porcellus; experiment: Tested for [Ca2+] antagonism in guinea pig ileum; assay type: functional
Method in brief: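 Screening preparation under 1 g tension; isometric contractions to 60 mM KCl elicited at 15-min intervals without and with increasing compound concentrations. IC50 (concentration inhibiting the KCl response by 50%) from least-squares regression.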

Thromboxane-A synthase = molecular target: T1, Thromboxane-A synthase (Rattus norvegicus, UniProt P49430); experiment: In vitro inhibition of thromboxane B2 production in rat whole blood.; assay type: functional, tissue-based
T1 sequence (P49430 whole entry): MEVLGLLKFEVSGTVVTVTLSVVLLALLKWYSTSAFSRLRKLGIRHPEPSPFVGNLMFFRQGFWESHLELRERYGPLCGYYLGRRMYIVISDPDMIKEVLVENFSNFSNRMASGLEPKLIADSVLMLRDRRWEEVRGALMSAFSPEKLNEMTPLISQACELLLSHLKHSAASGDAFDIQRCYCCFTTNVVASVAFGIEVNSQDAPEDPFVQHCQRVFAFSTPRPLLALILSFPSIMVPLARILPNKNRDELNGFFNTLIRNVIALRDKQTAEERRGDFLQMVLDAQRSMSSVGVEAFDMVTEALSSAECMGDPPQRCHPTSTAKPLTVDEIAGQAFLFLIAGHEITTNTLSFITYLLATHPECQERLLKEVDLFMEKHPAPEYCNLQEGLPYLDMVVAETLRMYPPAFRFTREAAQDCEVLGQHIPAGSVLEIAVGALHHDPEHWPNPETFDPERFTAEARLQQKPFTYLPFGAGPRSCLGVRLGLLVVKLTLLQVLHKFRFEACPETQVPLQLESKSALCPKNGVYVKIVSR

Cavia porcellus [2] = species: Cavia porcellus; experiment: Inhibition of K+ induced contractions of the isolated guinea pig ileum.; assay type: functional
Cavia porcellus [3] = species: Cavia porcellus; experiment: Tested for [Ca2+] antagonism in guinea pig right ventricle; assay type: functional; conditions: Heart right ventricle
Method in brief: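 Male guinea pig (0.5–0.8 kg) right ventricular strips (10 × 2 mm) in oxygenated Tyrode at 29 °C, 1 g preload. Electrically paced (3 ms, 2 Hz) for 60 min, depolarized with 22 mM KCl, then contractility restored with 10 μM histamine at 0.2 Hz pacing. Isometric contraction recorded; IC50 from computerized regression analysis.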

Cavia porcellus [4] = species: Cavia porcellus; experiment: Tested for [Ca2+] antagonism in guinea pig atria; assay type: functional
Method in brief: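 Male guinea pig (0.5–0.8 kg) spontaneously beating atria in oxygenated (95% O2/5% CO2) Locke solution at 37 °C under 1 g preload, rested 60 min. Compounds added cumulatively with 30 min contact per concentration. Isometric contraction recorded; IC25 from computerized regression analysis.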

Compound	IC50 (Oryctolagus cuniculus)	IC50 (Cavia porcellus [1])	IC50 (Thromboxane-A synthase)	IC50 (Cavia porcellus [2])	IC50 (Cavia porcellus [3])	IC25 (Cavia porcellus [4])
CCOC(=O)C1=C(C)N=C(C)/C(=C(/O)OCC)C1c1cccc(-n2ccnc2)c1 (centres undefined)	111 nM	61.5 nM	170 nM	60 nM	2150 nM	94.2 nM
CCO/C(O)=C1\C(C)=NC(C)=C(C(=O)OC)C1c1cccc(-n2ccnc2)c1 (centres undefined)			240 nM	260 nM		
CCOC(=O)C1=C(CC)N=C(CC)/C(=C(/O)OCC)C1c1cccc(-n2ccnc2)c1 (centres undefined)			> 1000 nM	970 nM		
CCO/C(O)=C1\C(COCCN)=NC(C)=C(C(=O)OC)C1c1cccc(-n2ccnc2)c1 (centres undefined)			300 nM	2370 nM		
CCOC(=O)C1=C(C)N=C(C)/C(=C(/O)OCC)C1c1cccc(Cn2ccnc2)c1 (centres undefined)			730 nM	1670 nM		
CCOC(=O)C1=C(C)N=C(C)/C(=C(/O)OCC)C1c1ccc(-n2ccnc2)cc1 (centres undefined)			> 1000 nM	23000 nM		
CCO/C(O)=C1\C(C)=NC(C)=C(C(=O)OCCN(C)Cc2ccccc2)C1c1cccc(-n2ccnc2)c1 (centres undefined)			220 nM	50 nM		
CCO/C(O)=C1\C(C)=NC(C)=C(C(=O)O)C1c1cccc(-n2ccnc2)c1 (centres undefined)			> 1000 nM	1960 nM		
CCOC(=O)C1=C(C)N=C(C)/C(=C(/O)OCC)C1c1cccc(-c2cccnc2)c1 (centres undefined)			280 nM	100 nM		
CO/C(O)=C1\C(C)=NC(C)=C(C(C)=O)C1c1cccc(-n2ccnc2)c1 (centres undefined)			260 nM	> 10000 nM		
CCO/C(O)=C1\C(COC)=NC(C)=C(C(=O)OC)C1c1cccc(-n2ccnc2)c1 (centres undefined)			400 nM	1950 nM		
COC(=O)C1=C(C)N=C(C)/C(=C(/O)OC)C1c1cccc(-n2ccnc2)c1 (centres undefined)			270 nM	850 nM		
CC1=NC(C)=C(C(=O)OCC(C)C)C(c2cccc(-c3cccnc3)c2)/C1=C(\O)OCC(C)C (centres undefined)			> 1000 nM	1500 nM		
CCOC(=O)C1=C(C)N=C(C)/C(=C(/O)OCC)C1c1ccccc1-n1ccnc1 (centres undefined)			> 1000 nM	460 nM		
CCO/C(O)=C1\C(C)=NC(C)=C(C(=O)OCCN(C)Cc2ccccc2)C1c1cccc(-c2cccnc2)c1 (centres undefined)			> 1000 nM	60 nM		
CCOC(=O)c1c(C)nc(C)c(C(=O)OCC)c1-c1cccc(-n2ccnc2)c1			> 1000 nM	> 10000 nM		
CCOC(=O)C1=C(C)N(C)C(C)=C(C(=O)OCC)C1c1cccc(-n2ccnc2)c1			640 nM	8840 nM		
COC(=O)C1=C(C)NC(C)=C(C(=O)OC)C1c1ccccc1[N+](=O)[O-] [NIFEDIPINE]	6.9 nM	4.7 nM	> 10000 nM	4 nM	57.8 nM	31.5 nM

From ChEMBL document CHEMBL1126839, “Imidazol-1-yl and pyridin-3-yl derivatives of 4-phenyl-1,4-dihydropyridines combining Ca2+ antagonism and thromboxane A2 synthase inhibition” (J Med Chem, 1993)
